In the library only some 0.6% were active in any assay of this set; here they are far more common.
TNAP inh hi DEA: inhibitors of human TNAP at high phosphate acceptor concentration; P05186; purified TNAP, CDP-star luminescence, 1 M DEA; 0.03% of 200,000 active; inhibition, % at 20 µM;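 active = over 50% inhibition of tissue-nonspecific alkaline phosphatase at 20 µM in the single-dose screen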;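 note: plate controls were DMSO wells for no effect and EDTA-quenched wells as full inhibition for full effect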
Target sequence (P05186 whole entry, looked up): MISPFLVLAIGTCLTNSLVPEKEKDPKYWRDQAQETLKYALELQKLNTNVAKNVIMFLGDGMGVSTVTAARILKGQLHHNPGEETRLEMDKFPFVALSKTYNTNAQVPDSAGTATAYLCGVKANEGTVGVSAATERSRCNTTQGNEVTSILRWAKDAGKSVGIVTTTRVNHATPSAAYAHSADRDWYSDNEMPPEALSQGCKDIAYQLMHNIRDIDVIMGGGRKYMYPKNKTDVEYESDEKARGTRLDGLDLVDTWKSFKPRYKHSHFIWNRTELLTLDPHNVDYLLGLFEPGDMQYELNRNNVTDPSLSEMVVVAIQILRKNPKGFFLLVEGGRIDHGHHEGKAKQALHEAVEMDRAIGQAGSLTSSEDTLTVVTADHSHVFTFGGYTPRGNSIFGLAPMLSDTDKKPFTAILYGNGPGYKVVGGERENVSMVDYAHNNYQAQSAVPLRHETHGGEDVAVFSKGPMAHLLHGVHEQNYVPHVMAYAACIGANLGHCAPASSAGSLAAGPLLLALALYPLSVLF
PMI act: activators of human phosphomannose isomerase; P34949; purified human PMI, coupled resazurin fluorescence, 20 min; active compounds read high; 1 = vehicle control, 0 substrate-free wells; activation factor at 20 µM; 0.005% of 190,000 active; AID 1214;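 active = activation factor of 2 or more at 20 µM, relative to plate controls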
TNAP act hi DEA: TNAP (human) activation, high acceptor | P05186 | purified TNAP, CDP-star luminescence, 1 M DEA, 30 min; active compounds read high; 0 = EDTA background, 1 = DMSO-only activity | activation factor at 20 µM | 200,000 tested, under 10 active | AID 1136;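 active = activation factor at least 2 at 20 µM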
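system = human TNAP | amount = enzyme diluted 1/800 final | reagent = 100 µM CDP-star substrate | signal = luminescent substrate turnover signal | dosing = one dose, 20 µM | benchmarks = EDTA negative control, DMSO positive control | measure = activation factor | timing = 30 min reaction, room temperature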
PMI act satM6P: activators of human phosphomannose isomerase at near-saturating mannose 6-phosphate. activation factor at 20 µM. AID 1216. coupled PMI enzyme assay, resazurin fluorescence, 20 min; active compounds read high; 1 = untreated enzyme, 0 = substrate-free blank. 0.34% of 190,000 active. P34949;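 active = activation factor of 2 or more at 20 µM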
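Test system: Human PMI in coupled enzyme assay | Input: 15 ng/mL PMI | Medium: HEPES-buffered pH 7.4 with magnesium and detergent | Compound: One concentration, 20 µM, in 1% DMSO | Incubation: Enzyme reaction with compound 20 min at room temperature | Detection: Diaphorase-driven resazurin-to-resorufin fluorescence, excitation 544, emission 590 nm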
Rad51 HR inh: Rad51 (human) homologous recombination inhibition | Q06609 | 0.085% of 200,000 active | hRad51 DNA strand exchange, fluorescence dequenching | inhibition, % at 10 µM;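 active = inhibition above 40% at the single screening dose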;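 note: 0% = DMSO control wells and 100% = blanks with heterologous ssDNA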
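System: hRad51 filaments on single-stranded DNA; reagent: Fluorescein- and BHQ1-tagged 47-mer duplex; compound dosing: one concentration, 10 µM final; timing: filaments 15 min 37 °C, then compound 30 min; measured by: fluorescein emission 520 nm, excitation 485 nm; benchmarks: per-plate controls and blanks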
TNAP inh noacc: blocks human TNAP activity with no phosphate acceptor present | purified TNAP, CDP-star luminescence, 30 min | inhibition, % at 20 µM | 0.26% of 200,000 active | AID 1012;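 active = tissue-nonspecific alkaline phosphatase inhibition above about 50% at 20 µM in the single-dose screen, limit read from the data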;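 note: 0% = DMSO negative control and 100% = EDTA positive control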
Active calls of the source: *; i = inactive; . = no result shown.

SMILES	TNAP inh hi DEA	PMI act	TNAP act hi DEA	PMI act satM6P	Rad51 HR inh	TNAP inh noacc
Cc1cc2nc3c(nc2cc1C)C1(C(=O)O)CCC3(C)C1(C)C (stereo not drawn)	0.9	0.9	1	0.9	40.3*	-6.8
COc1ccc(CCN2C(=O)CC(NCCc3ccc(S(N)(=O)=O)cc3)C2=O)cc1OC (stereo not drawn)	4.8	1	1	1	-0.1	-2.7
O=C(NCC1CC1)C1(C(F)(F)F)CC(CCc2ccccc2)CCCO1 (stereo not drawn)	.	.	.	.	8.3	.
C=CCNC(=S)NNC(=O)c1cc(O)ccc1O	2.5	0.8	1	0.8	-6.3	67.8*
COC(=O)C1=NN(c2cccc3ccccc23)C2C(=O)N(c3ccccc3OC)C(=O)C12 (stereo not drawn)	.	.	.	.	25.4	.
COc1ccc(-c2csc(Nc3ccccc3)[n+]2CC(O)c2ccc([N+](=O)[O-])cc2)cc1 (stereo not drawn)	.	.	.	.	22.2	.
O=C(CSCCS(=O)(=O)c1ccc(Cl)cc1)Nc1ccccc1	.	.	.	.	3.1	.
O=C(O)/C=C\c1cc2c(cc1[N+](=O)[O-])OCO2	.	.	.	.	-9.1	.
O=C(c1noc2c1CCCCC2)N1CCOCC1	-1.9	1	1	1	6.5	-9.3
O=C1CC(NNc2ccccc2)C(=O)N1c1ccccc1 (stereo not drawn)	-2.5	1.7	1	2.5*	-1.2	1.1
COC(=O)c1sc(-c2ccc(Cl)cc2)cc1NC(=O)CSCC(=O)O	.	.	.	.	1.1	.
FC(F)(F)c1cnc2c(-c3ccccc3)n[nH]c2c1	3.8	1.1	1	1	2.8	81.3*
O=C(O)c1ccc(N/N=C/c2cn(Cc3ccccc3F)c3ccccc23)cc1	.	.	.	.	13.1	.
O=C(Cc1cccs1)N(Cc1ccco1)C1(C(=O)NC2CCCCC2)CCCCC1	-12.3	1	1.1	1	-4.9	-21.2
Cc1ncc([N+](=O)[O-])n1CC(=O)Nc1ccc2c(c1)OCO2	-5.4	0.9	1.1	0.9	-3.3	-14.2
COc1ccccc1-c1nnc2sc(COc3ccc(Cl)cc3)nn12	-2.2	0.9	1	0.9	.	-12.4
Cn1c(=O)c2cn3c(c2n(C)c1=O)C(c1ccccc1)CC(c1ccccc1)=N3 (stereo not drawn)	-0.5	1.5	1	2*	-4.8	-2.3
C/C(=N\Nc1ccc(F)cc1F)c1ccc(N2CCOCC2)cc1	-3.6	1.6	1	2.4*	3.4	-12.7
COC(=O)c1ccc(C(=O)NN)cc1	.	.	.	.	0.1	.
O=C(NCc1cccnc1)c1ccc(NC(=O)c2ccco2)cc1	-5.9	1	1.1	1	-7.8	-5.9
CC/C(=N/Nc1ccccc1)c1cnnc(-c2ccccc2)n1	6.6	1.9	0.9	2.9*	-8.0	9.4
CC(=O)NNc1ncnc2c1cnn2-c1ccc(C)c(C)c1	1.6	1	1	1	-0.7	-190.2
Cc1ccc(C2=NNC(c3cccc(F)c3)S2)cc1 (stereo not drawn)	3.0	1.7	1	2.1*	-28.9	-5.1
COc1ccccc1NC(=O)NCc1ccc2c(c1)OCO2	-0.6	0.9	1	0.9	6.5	-11.5
O=C(O)c1cc(-c2ccc3c(c2)OCCO3)n[nH]1	-6.6	1	1.1	1	0.6	57.6*
SMILES	TNAP inh hi DEA	PMI act	TNAP act hi DEA	PMI act satM6P	Rad51 HR inh	TNAP inh noacc
CNC(=O)OC(C)CNS(=O)(=O)c1ccc(C)cc1 (stereo not drawn)	-5.4	1	1.1	1	2.4	-16.9
O=C(c1ccc(Cl)cc1)C1C2C(=O)N(c3ccccc3)C(=O)C2C2CCCN21 (stereo not drawn)	-1.9	1.6	1	2*	-1.1	4.7
Cn1c(=O)c2c(nc(CN3CCc4ccccc4C3)n2CCCO)n(C)c1=O	-0.1	1.8	1	2.2*	2.5	-12.7
c1ccc(-c2nc(-c3cccnc3)n[nH]2)cc1	-1.2	0.9	1	1	2.3	20.3
Cn1c2c(c(=O)n(C)c1=O)C(c1ccc(F)cc1)C(C#N)=C(N)O2 (stereo not drawn)	-5.6	1.4	1.1	1.6	.	-2.8
NC(=S)NC(=O)/C=C/c1ccccc1	-1.7	1.1	1	1	41.4*	-4.2
COc1ccc(-c2[nH]ncc2CN2CCC(N3CCSCC3)CC2)c(F)c1	-5.7	0.9	1.1	1	-34.4	75.2*
O=C(CSc1nc2ccccc2[nH]1)N1CCN(C(=O)c2ccco2)CC1	-1.8	1	1	1.3	8.8	-14.5
COc1ccc(OC)c(-c2c3c([nH]c(=S)c2C#N)CCCC3)c1	-1.0	1.7	1	1.6	-21.9	-6.8
COc1ccc(OC)c(S(=O)(=O)Nc2cnc3ccccc3c2)c1	82.1*	0.9	0.2	1	-8.5	94.3*
CCCCc1n[nH]c2c1/C(=N/O)CC(C)(C)C2	-2.7	1	1	1	3.9	33.1
C/C(=N\Nc1ccc(F)cc1F)c1ccc(F)cc1	-3.6	1.4	1	2.4*	10.5	-10.4
CC/C(=C/c1sc2ccc(C)cc2[n+]1CCCS(=O)(=O)[O-])SC	1.2	1.9	1	2.7*	-1.3	-5.2
CCOC(=O)c1sc(NC(=O)CSc2n[nH]c(-c3ccc(Cl)cc3Cl)n2)c(C#N)c1C	36.7	0.7	0.6	0.7	-2.0	96.4*
NC(=NC(=O)c1ccc(OCC(F)(F)F)nc1)c1ccc(Cl)cc1	.	.	.	.	-4.3	.
O=c1cc(-c2ccccc2Cl)oc2ccc([N+](=O)[O-])c(O)c12	8.2	0.8	0.9	1	60.5*	4.2
O=c1c(/C=N/Nc2ccccc2)c(Sc2nnnn2-c2ccccc2)nc2ccccn12	13.6	1.4	0.9	2*	.	24.6
Oc1ccccc1/C=N/Nc1cccc2cccnc12	3.0	1.3	1	1.8	-6.2	i
NS(=O)(=O)c1cccnc1Nc1cccc(Cl)c1Cl	50.3*	0.8	0.5	0.8	0.5	28.9
COc1ccc(-c2[nH]ncc2CN2CCC(OCc3ccccc3)CC2)c(F)c1	-6.2	0.9	1.1	1	4.2	45.4
N#Cc1ccccc1NC(=O)CSc1ccc([N+](=O)[O-])cn1	-4.3	1.8	1	2.6*	2.2	-14.2
C=C(C)CSc1nc2ncccc2[nH]1	-4.8	1	1	1	-0.8	65.8*
Cc1cccn2c(=O)c3cc(C#N)c(=NC(=O)c4ccncc4)n(CCCOC(C)C)c3nc12	0.5	1.7	1	2*	-7.4	14.7

Screening data as filed in PubChem BioAssay.
